Results published in publication PMC4445677 (Journal of the American Chemical Society, 2014).
“Also recorded” adds a separate entry of the source.

Columns and labels:
[1] = test system: KA-ARTD6; details: lysine to alanine mutant
[2] = test system: WT-ARTD1; assay: Auto-ADP-ribosylation by click conjugation to biotin-azide reporter, WT-ARTD1; type: biochemical, human; details: NAD+ analogue as substrate; up to 250 μM for 5-Et-6-a-NAD+
[3] = test system: KA-ARTD2; assay: Auto-ADP-ribosylation, KA-ARTD2; type: biochemical, human; details: lysine to alanine mutant
[4] = test system: WT-ARTD6; details: up to 250 μM
[5] = test system: KA-ARTD1; assay: Auto-ADP-ribosylation by click conjugation to biotin-azide reporter, KA-ARTD1; type: biochemical, human; details: NAD+ analogue as substrate; increasing concentrations
[6] = test system: nuclear extracts from human embryonic kidney (HEK) 293T cells; assay: Labeling of ADP-ribosylation protein targets in nuclear extracts; type: biochemical; details: HEK 293T nuclear extracts; for protein labeling in nuclear extracts, NAD+ analogue alone: endogenous ARTDs only, 5-Et-6-a-NAD+ 250 μM, 6-a-NAD+ 100 μM
In short: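 Nuclear extracts from human HEK 293T cells are treated with a modified NAD+ analogue (250 μM), either alone or with added KA-ARTD1. Parent 6-a-NAD+ alone on extract serves as the positive control for ADP-ribose detection. Labelled targets are detected by click chemistry with biotin–azide and immunoblot, using a Ponceau S-stained membrane as the loading control.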

[7] = test system: WT-ARTD2; assay: Auto-ADP-ribosylation, WT-ARTD2; type: biochemical, human; details: up to 250 μM
[8] = target: K903A ARTD1 (KA-ARTD1) (Homo sapiens, UniProt P09874, K903A); assay: Inhibition of ADP-ribose transfer to Histone H1 using 6-a-NAD+; type: biochemical
[9] = target: wild-type ARTD1 (WT-ARTD1) (Homo sapiens, UniProt P09874); assay: as above; type: biochemical
Sequence of wild-type ARTD1 (WT-ARTD1) (P09874 whole entry): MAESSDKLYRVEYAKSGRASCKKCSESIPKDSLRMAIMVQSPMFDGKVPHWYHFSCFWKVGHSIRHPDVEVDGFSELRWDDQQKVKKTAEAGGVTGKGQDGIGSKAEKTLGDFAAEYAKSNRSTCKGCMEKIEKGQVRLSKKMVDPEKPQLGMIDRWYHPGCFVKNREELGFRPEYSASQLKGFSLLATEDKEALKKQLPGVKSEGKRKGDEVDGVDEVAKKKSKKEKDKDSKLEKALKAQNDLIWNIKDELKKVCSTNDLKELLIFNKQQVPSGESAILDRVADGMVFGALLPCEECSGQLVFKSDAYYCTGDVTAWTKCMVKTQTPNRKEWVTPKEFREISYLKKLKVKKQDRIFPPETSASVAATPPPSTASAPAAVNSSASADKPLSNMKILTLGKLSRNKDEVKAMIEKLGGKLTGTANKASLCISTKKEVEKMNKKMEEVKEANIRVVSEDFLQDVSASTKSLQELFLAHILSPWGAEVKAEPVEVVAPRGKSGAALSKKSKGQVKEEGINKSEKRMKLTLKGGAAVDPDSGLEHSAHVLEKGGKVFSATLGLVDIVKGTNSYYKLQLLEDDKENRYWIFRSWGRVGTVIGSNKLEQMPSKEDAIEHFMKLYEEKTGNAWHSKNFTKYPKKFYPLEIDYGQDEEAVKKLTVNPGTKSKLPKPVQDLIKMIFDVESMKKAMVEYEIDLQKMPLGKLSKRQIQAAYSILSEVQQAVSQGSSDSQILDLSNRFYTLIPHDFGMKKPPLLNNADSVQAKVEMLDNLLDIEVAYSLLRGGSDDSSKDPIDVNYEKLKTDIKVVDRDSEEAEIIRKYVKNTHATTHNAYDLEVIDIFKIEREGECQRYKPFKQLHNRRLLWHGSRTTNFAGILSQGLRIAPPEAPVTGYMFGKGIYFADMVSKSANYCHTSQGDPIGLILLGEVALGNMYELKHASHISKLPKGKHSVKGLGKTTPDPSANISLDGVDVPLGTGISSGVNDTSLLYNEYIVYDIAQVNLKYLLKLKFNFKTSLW

Sequence of K903A ARTD1 (KA-ARTD1) (P09874 whole entry K903A): as the sequence (P09874 whole entry) above, with K903A counted along it

Row | Compound | modification of KA-ARTD6 [1] | auto-ADPr (modification) of WT-ARTD1 [2] | modification of KA-ARTD2 [3] | modification of WT-ARTD6 [4] | auto-ADPr (modification) of KA-ARTD1 [5] | protein labeling in nuclear extracts in the presence of KA-ARTD1 ([6]; 250 μM plus KA-ARTD1) | protein labeling in nuclear extracts, NAD+ analogue alone [6] | modification of WT-ARTD2 [7] | IC50 [8] [µM] | selectivity for KA-ARTD1 over WT-ARTD1 ([8]; ratio of IC50 values WT-ARTD1 / KA-ARTD1) [fold] | IC50 [9] [µM]
1 | 5-Et-6-a-NAD^+ | conferred sensitivity | no modification of WT-ARTD1 was detected | conferred sensitivity | no modification | only mono-ADPr of KA-ARTD1; also recorded: resulted in auto-ADPr of KA-ARTD1 | extensive labeling | no labeling was detected | no modification |  |  | 
2 | 6-alkyne-NAD^+ [6-a-NAD^+, reference compound] |  | extensive poly-ADPr of WT-ARTD1 |  |  | only mono-ADPr of KA-ARTD1 |  | labeling of several proteins |  |  |  | 
3 | CCc1cncc(C(N)=O)c1 [5-ethyl-nicotinamide] |  |  |  |  |  |  |  |  | 165 ± 11 | 14 | 2360 ± 368
